Source: ChEMBL document CHEMBL1155361, “Anti-oxidant, anti-fungal and anti-leishmanial activities of novel 3-[4-(1H-imidazol-1-yl) phenyl]prop-2-en-1-ones” (Eur J Med Chem, 2009)
In brackets after ≈: the same amount, converted by molar mass.

Tests used:
Yarrowia lipolytica = test: Antimicrobial activity against Candida lipolytica at 100 ug/ml after 24 hrs by cup diffusion method; assay type: functional; conditions: for zone of inhibition at 100 µg/mL: read-out: DIZ
Procedure, shortened: (§1)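 Cup diffusion on fungus-inoculated potato dextrose agar plates, with samples in DMSO. Incubated at 30 °C. Read the diameter of the clear inhibition zone surrounding the sample.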

Trichoderma viride = test: Antimicrobial activity against Trichoderma viride at 100 ug/ml after 24 hrs by cup diffusion method; assay type: functional; conditions: for zone of inhibition at 100 µg/mL: read-out: DIZ; procedure, shortened: as §1
[1] = Antioxidant activity assessed as superoxide radical scavenging activity at 0.5 mM by NBT reduction assay; assay type: functional
Procedure, shortened: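 Superoxide generated by an NADH/phenazine methosulphate system. The mix held 40 µl of 280 µM NADH, 40 µl of 80 µM NBT, 20 µl of 8 µM PMS, 10 µl of 1 mM sample in DMSO, and 0.1 M phosphate buffer pH 7.4 (concentrations are of the added solutions). Ran at room temperature, read formazan at 560 nm, and calculated %RSA = 100 − (OD test/OD control × 100).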

Leishmania major = test: Antileishmanial activity against Leishmania major promastigotes after 72 hrs; assay type: functional, organism-based
Procedure, shortened: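 Cultured Leishmania major parasites in M199 with 10% foetal bovine serum, 25 mM HEPES, and penicillin/streptomycin, at 24 °C with shaking. Harvested log-phase cells and diluted them to 2 × 10^6 cells/ml. Made 1 mg/ml DMSO stocks and serially diluted them in medium. Used DMSO as the negative control and amphotericin B as the positive control.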

Aspergillus fumigatus = test: Antimicrobial activity against Aspergillus fumigatus at 100 ug/ml after 24 hrs by cup diffusion method; assay type: functional; conditions: for zone of inhibition at 100 µg/mL: read-out: DIZ
Procedure, shortened: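 Cup diffusion on potato dextrose agar plates inoculated with the fungus, with samples dissolved in DMSO. Incubated at 45 °C for A. fumigatus. Read the diameter of the clear zone of inhibition around the sample.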

Aspergillus niger = test: Antimicrobial activity against Aspergillus niger at 100 ug/ml after 24 hrs by cup diffusion method; assay type: functional; conditions: for zone of inhibition at 100 µg/mL: read-out: DIZ; procedure, shortened: as §1

| Compound | zone of inhibition at 100 µg/mL (Yarrowia lipolytica) [mm] | zone of inhibition at 100 µg/mL (Trichoderma viride) [mm] | Activity [1] [%] | IC50 (Leishmania major) [mg/L] | zone of inhibition at 100 µg/mL (Aspergillus fumigatus) [mm] | zone of inhibition at 100 µg/mL (Aspergillus niger) [mm] | inhibition zone (IZ) (Yarrowia lipolytica) [mm] | inhibition zone (IZ) (Trichoderma viride) [mm] | inhibition zone (IZ) (Aspergillus fumigatus) [mm] | inhibition zone (IZ) (Aspergillus niger) [mm] |
| --- | --- | --- | --- | --- | --- | --- | --- | --- | --- | --- |
| O=C(/C=C/c1ccc(-n2ccnc2)cc1)c1ccc(Cl)cc1 | 10 | 9 | 90.1 | 0.92 (≈ 2.98 µM) | 20 | 8 | – | – | – | – |
| O=C(/C=C/c1ccc(-n2ccnc2)cc1)c1ccccc1Br | 3 | 2 | 76 | 0.86 (≈ 2.43 µM) | 18 | 4 | – | – | – | – |
| NYSTATIN | – | – | – | – | – | – | 16 | 17 | 22 | 10 |
| O=C(/C=C/c1ccc(-n2ccnc2)cc1)c1ccc(Br)cc1 | 8 | 9 | 42.1 | 0.86 (≈ 2.43 µM) | 18 | 4 | – | – | – | – |
| C[C@@H]1[C@H](O)[C@@H](C)/C=C/C=C/C=C/C=C/C=C/C=C/C=C/[C@H](O[C@@H]2O[C@H](C)[C@@H](O)[C@H](N)[C@@H]2O)C[C@@H]2O[C@](O)(C[C@@H](O)C[C@@H](O)[C@H](O)CC[C@@H](O)C[C@@H](O)CC(=O)O[C@H]1C)C[C@H](O)[C@H]2C(=O)O [AMPHOTERICIN B] | – | – | – | 0.56 (≈ 0.606 µM) | – | – | – | – | – | – |
| O=C(/C=C/c1ccc(-n2ccnc2)cc1)c1ccc(F)c(F)c1 | 4 | 3 | 8.3 | 0.89 (≈ 2.87 µM) | 18 | 4 | – | – | – | – |
| COc1cccc(C(=O)/C=C/c2ccc(-n3ccnc3)cc2)c1 | 7 | 8 | 83.9 | 0.98 (≈ 3.22 µM) | 16 | 3 | – | – | – | – |
| O=C(/C=C/c1ccc(-n2ccnc2)cc1)c1c(Cl)cccc1Cl | 7 | 6 | 47.7 | 0.67 (≈ 1.95 µM) | 20 | 4 | – | – | – | – |
| O=C(/C=C/c1ccc(-n2ccnc2)cc1)c1cccc(F)c1F | 3 | 4 | 16.7 | 0.83 (≈ 2.67 µM) | 19 | 4 | – | – | – | – |
| COc1ccc(C(=O)/C=C/c2ccc(-n3ccnc3)cc2)cc1 | 6 | 6 | 66 | 0.98 (≈ 3.22 µM) | 17 | 3 | – | – | – | – |
| O=C(/C=C/c1ccc(-n2ccnc2)cc1)c1cc(Cl)ccc1Cl | 10 | 10 | 18.8 | 0.99 (≈ 2.88 µM) | 19 | 6 | – | – | – | – |
| O=C(/C=C/c1ccc(-n2ccnc2)cc1)c1ccccc1 | 4 | 3 | 81.9 | 0.91 (≈ 3.32 µM) | 18 | 4 | – | – | – | – |
| O=C(/C=C/c1ccc(-n2ccnc2)cc1)c1ccc(Cl)cc1Cl | 4 | 2 | 3.3 | 0.72 (≈ 2.1 µM) | 15 | 1 | – | – | – | – |
| O=C(/C=C/c1ccc(-n2ccnc2)cc1)c1ccc(F)cc1 | 1 | 1 | 64.5 | 0.71 (≈ 2.43 µM) | 1 | 2 | – | – | – | – |
| O=C(/C=C/c1ccc(-n2ccnc2)cc1)c1ccccc1Cl | 5 | 5 | 70.4 | 0.93 (≈ 3.01 µM) | 19 | 5 | – | – | – | – |
| O=C(/C=C/c1ccc(-n2ccnc2)cc1)c1ccc(I)cc1 | 3 | 2 | 40.4 | 0.92 (≈ 2.3 µM) | 10 | 2 | – | – | – | – |
| O=C(/C=C/c1ccc(-n2ccnc2)cc1)c1ccc(Cl)c(Cl)c1 | 7 | 6 | 0.4 | 0.99 (≈ 2.88 µM) | 10 | 2 | – | – | – | – |
| O=C(/C=C/c1ccc(-n2ccnc2)cc1)c1ccccc1F | 5 | 5 | 79.2 | 0.98 (≈ 3.35 µM) | 17 | 3 | – | – | – | – |
| O=C(/C=C/c1ccc(-n2ccnc2)cc1)c1ccc(Cl)c(Cl)c1Cl | 6 | 6 | 2.4 | 0.63 (≈ 1.67 µM) | 10 | 1 | – | – | – | – |
| COc1ccc(C(=O)/C=C/c2ccc(-n3ccnc3)cc2)cc1OC | 4 | 4 | 51 | 0.82 (≈ 2.45 µM) | 10 | 3 | – | – | – | – |
| O=C(/C=C/c1ccc(-n2ccnc2)cc1)c1c(F)cccc1F | 7 | 5 | 69.5 | 0.97 (≈ 3.13 µM) | 15 | 4 | – | – | – | – |
| CCCOC(=O)c1cc(O)c(O)c(O)c1 | – | – | 91.3 | – | – | – | – | – | – | – |
| O=C(/C=C/c1ccc(-n2ccnc2)cc1)c1cccc(O)c1 | 5 | 6 | 8.65 | 0.96 (≈ 3.31 µM) | 5 | 5 | – | – | – | – |
